# Measurements published in article PMC6076386 (Biochemistry, 2017).
# Entries after “also recorded” stand apart in the source; their conditions may differ.
# Key:
# [1] = tested on: thrombin ABE I region 65–84; conditions: cited from earlier work
# PAR3 (Homo sapiens) = PAR3 (Homo sapiens) (UniProt O00254); experiment: fluorescence titration; conditions: cited from earlier work
# [2] = biological target: Wild Type PPACK-IIa (human plasma thrombin), ABE I (Homo sapiens, UniProt P00734); experiment: 2D 1H-15N HSQC NMR titration, wild-type PPACK-thrombin; assay type: binding; conditions: native PAR3 sequence, 15N-D54 and 15N-F47, PPACK-IIa; pH 6.5, 25 °C
# Procedure, shortened: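 Human plasma thrombin blocked with PPACK (4:1 inhibitor:enzyme, 37 °C, 30 min), buffer-exchanged into 25 mM H₃PO₄, 150 mM NaCl, 0.2 mM EDTA, 10% D₂O, pH 6.5, 25 °C. ¹⁵N-labeled PAR3(44–56) held at 50 μM while thrombin (starting 210 μM) was serially diluted, spanning 4:1 to 0.1:1 ratios. Chemical-shift changes were fitted with a ligand-normalized quadratic for K_D. At least triplicate; Monte-Carlo errors assumed 10% dilution error.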
# thrombin ABE I = conditions: cited from earlier work
substance,measurement,setting,value
hirudin [reference compound],HDX-MS binding region,[1],both bind to the thrombin ABE I region 65–84
Thrombin (from UniProt P00734),Kd,PAR3 (Homo sapiens),2000 nM
PAR3 (^44Q N T ^15F E E F P L S ^15D I E[56]) [PAR3 (44–56)],binding affinity by 15N-HSQC NMR titration,[2],binding affinities could not be determined; also recorded: bound too tightly to thrombin
same,HDX-MS binding region,[1],both bind to the thrombin ABE I region 65–84
same,binding by X-ray crystallography,thrombin ABE I,confirmed to bind in a specific manner to thrombin ABE I
